Experimental data published in ChEMBL document CHEMBL1123369, “Synthesis and structure-activity relationships of new arylfluoronaphthyridine antibacterial agents” (1986).
Converted amounts (≈) assume the structure as drawn.

How the values were obtained:
Format in all cases: functional
Pseudomonas aeruginosa [1] = experiment: In vitro antibacterial activity against Pseudomonas aeruginosa K799/WT
Summary of the method: (§1)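 Twofold agar dilution in brain-heart infusion agar, test range 200 to 0.005 µg/mL, made from a 2000 µg/mL stock. Organisms grown overnight in BHI broth at 36 °C. About 10⁴ organisms inoculated per plate, then incubated 18 h at 36 °C. MIC taken as the lowest concentration giving no visible growth.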

Escherichia coli = experiment: In vitro antibacterial activity against Escherichia coli Juhl; summary of the method: as §1
Staphylococcus aureus [2] = experiment: In vitro antibacterial activity against Staphylococcus aureus ATCC 6538P; summary of the method: as §1
[3] = system: Staphylococcus epidermidis; experiment: In vitro antibacterial activity against Staphylococcus epidermidis 3519; summary of the method: as §1
Klebsiella pneumoniae = experiment: In vitro antibacterial activity against Klebsiella pneumoniae 8045; summary of the method: as §1
Klebsiella aerogenes = experiment: In vitro antibacterial activity against Enterobacter aerogenes ATCC 13048; summary of the method: as §1
Pseudomonas aeruginosa [4] = experiment: In vitro antibacterial activity against Pseudomonas aeruginosa 5007; summary of the method: as §1
Streptococcus pyogenes = experiment: In vitro antibacterial activity against Streptococcus pyogenes 930; summary of the method: as §1
Staphylococcus aureus [5] = experiment: In vitro antibacterial activity against Staphylococcus aureus CMX 686B; summary of the method: as §1
Enterococcus faecium = experiment: In vitro antibacterial activity against Streptococcus faecium ATCC 8043; summary of the method: as §1
Acinetobacter sp. = experiment: In vitro antibacterial activity against Acinetobacter species CMX669; summary of the method: as §1
Mus musculus [6] = experiment: In vivo antibacterial activity against systemic infection caused by Escherichia coli Juhl in mice.
Summary of the method: (§2)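 CF-1 female mice, about 20 g. Infected ip with 0.5 mL of an 18-h BHI culture diluted in 5% hog gastric mucin to 100× LD₅₀. LD₅₀ set by 10-fold dilutions (Reed–Muench, day 6). Compound given in water or dilute NaOH, sc or po, total dose split at 1 and 5 h post-infection. At least 3 dose levels, 10 mice each. Deaths followed 6 days. ED₅₀ from day-6 cumulative mortality by trimmed Logit, with 95% confidence limits.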

Mus musculus [7] = experiment: In vivo dose(po) inhibiting systemic infections caused by Escherichia coli Juhl in mice.; summary of the method: as §2
Mus musculus [8] = experiment: In vivo dose(sc) inhibiting systemic infections caused by Escherichia coli Juhl in mice.; summary of the method: as §2
Mus musculus [9] = experiment: In vivo dose(po) inhibiting systemic infections caused by Pseudomonas aeruginosa 5007 in mice; summary of the method: as §2
Mus musculus [10] = experiment: In vivo dose(sc) inhibiting systemic infections caused by Staphylococcus aureus NCTC 10649 in mice; summary of the method: as §2
Mus musculus [11] = experiment: In vivo dose(sc) inhibiting systemic infections caused by Pseudomonas aeruginosa 5007 in mice; summary of the method: as §2
Mus musculus [12] = experiment: In vivo antibacterial activity against systemic infection caused by Escherichia coli Juhl in mice; summary of the method: as §2
Mus musculus [13] = experiment: In vivo dose(po) inhibiting systemic infections caused by Escherichia coli Juhl in mice; summary of the method: as §2
Mus musculus [14] = experiment: In vivo antibacterial activity against systemic infection caused by Pseudomonas aeruginosa 5007 in mice
Mus musculus [15] = experiment: In vivo dose(po) inhibiting systemic infections caused by Staphylococcus aureus NCTC 10649 in mice; summary of the method: as §2
Mus musculus [16] = experiment: In vivo dose(sc) inhibiting systemic infections caused by Escherichia coli Juhl in mice
Summary of the method: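 Female CF-1 mice (~20 g) infected ip with 0.5 mL of 18-h BHI culture of E. coli Juhl diluted in 5% (w/v) hog gastric mucin to 100 times LD50 (LD50 from 10-fold dilutions, day-6 mortality, Reed-Muench). Compound dissolved in water (HCl salt) or dilute NaOH then water, given sc split equally at 1 and 5 h post-infection. 10 mice per dose, ≥3 doses. Deaths recorded 6 days; ED50 from day-6 cumulative mortality by trimmed Logit.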

Mus musculus [17] = experiment: In vivo antibacterial activity against systemic infection caused by Staphylococcus aureus NCTC 10649 in mice
Mus musculus [18] = experiment: In vivo dose(po) inhibiting systemic infections caused by Pseudomonas aeruginosa 5007 in mice.; summary of the method: as §2
Mus musculus [19] = experiment: In vivo dose(sc) inhibiting systemic infections caused by Staphylococcus aureus NCTC 10649 in mice.; summary of the method: as §2
Mus musculus [20] = experiment: In vivo antibacterial activity against systemic infection caused by Pseudomonas aeruginosa 5007 in mice.; summary of the method: as §2
Mus musculus [21] = experiment: In vivo dose(po) inhibiting systemic infections caused by Staphylococcus aureus NCTC 10649 in mice.; summary of the method: as §2
Mus musculus [22] = experiment: In vivo antibacterial activity against systemic infection caused by Staphylococcus aureus NCTC 10649 in mice.; summary of the method: as §2
Mus musculus [23] = experiment: In vivo dose(sc) inhibiting systemic infections caused by Pseudomonas aeruginosa 5007 in mice.; summary of the method: as §2
Mus musculus [24] = experiment: In vivo antibacterial activity against systemic infection caused by Escherichia coli juhl in mice.; summary of the method: as §2

| Compound | MIC (Pseudomonas aeruginosa [1]) [µg/mL] | MIC (Escherichia coli) [µg/mL] | MIC (Staphylococcus aureus [2]) [µg/mL] | MIC [3] [µg/mL] | MIC (Klebsiella pneumoniae) [µg/mL] | MIC (Klebsiella aerogenes) [µg/mL] | MIC (Pseudomonas aeruginosa [4]) [µg/mL] | MIC (Streptococcus pyogenes) [µg/mL] | MIC (Staphylococcus aureus [5]) [µg/mL] | MIC (Enterococcus faecium) [µg/mL] | MIC (Acinetobacter sp.) [µg/mL] | ED50 (Mus musculus [7]) [mg/kg] | ED50 (Mus musculus [8]) [mg/kg] | also measured |
| --- | --- | --- | --- | --- | --- | --- | --- | --- | --- | --- | --- | --- | --- | --- |
| O=C(O)c1cn(C2CC2)c2cc(N3CCNCC3)c(F)cc2c1=O [CIPROFLOXACIN] | 0.1 (≈ 0.302 µM) | – | 0.2 (≈ 0.604 µM) | 0.39 (≈ 1.18 µM) | 0.02 (≈ 0.0604 µM) | 0.05 (≈ 0.151 µM) | 0.1 (≈ 0.302 µM) | 0.39 (≈ 1.18 µM) | 0.39 (≈ 1.18 µM) | 0.2 (≈ 0.604 µM) | 1.56 (≈ 4.71 µM) | – | – | ED50 (Mus musculus [9]): 13.3 mg/kg; ED50 (Mus musculus [10]): 1.6 mg/kg; ED50 (Mus musculus [11]): 2.1 mg/kg; MIC (Mus musculus [12]): 0.02 µg/mL (≈ 0.0604 µM); ED50 (Mus musculus [13]): 1.9 mg/kg; MIC (Mus musculus [14]): 0.1 µg/mL (≈ 0.302 µM); ED50 (Mus musculus [15]): 15.5 mg/kg; ED50 (Mus musculus [16]): 0.2 mg/kg; MIC (Mus musculus [17]): 0.25 µg/mL (≈ 0.754 µM) |
| CCn1cc(C(=O)O)c(=O)c2cc(F)c(N3CCNCC3)cc21 [NORFLOXACIN] | 0.39 (≈ 1.22 µM) | 0.1 (≈ 0.313 µM) | 0.78 (≈ 2.44 µM) | 1.56 (≈ 4.89 µM) | 0.1 (≈ 0.313 µM) | 0.2 (≈ 0.626 µM) | 0.39 (≈ 1.22 µM) | 3.1 (≈ 9.71 µM) | 0.78 (≈ 2.44 µM) | 0.78 (≈ 2.44 µM) | 6.2 (≈ 19.4 µM) | – | – | – |
| NC1CCN(c2nc3c(cc2F)c(=O)c(C(=O)O)cn3-c2ccc(F)cc2F)C1 (stereo unspecified) [TOSUFLOXACIN] | 0.39 (≈ 0.965 µM) | 0.02 (≈ 0.0495 µM) | 0.05 (≈ 0.124 µM) | 0.1 (≈ 0.247 µM) | 0.02 (≈ 0.0495 µM) | 0.1 (≈ 0.247 µM) | 0.2 (≈ 0.495 µM) | 0.2 (≈ 0.495 µM) | 0.05 (≈ 0.124 µM) | 0.2 (≈ 0.495 µM) | 0.1 (≈ 0.247 µM) | 1.3 | 0.2 | ED50 (Mus musculus [18]): 4.9 mg/kg; ED50 (Mus musculus [19]): 0.2 mg/kg; MIC (Mus musculus [20]): 0.2 µg/mL (≈ 0.495 µM); ED50 (Mus musculus [21]): 1.4 mg/kg; MIC (Mus musculus [22]): 0.03 µg/mL (≈ 0.0742 µM); ED50 (Mus musculus [23]): 3.6 mg/kg; MIC (Mus musculus [24]): 0.02 µg/mL (≈ 0.0495 µM) |

Second part, led by results:

| MIC (Pseudomonas aeruginosa [1]) [µg/mL] | MIC (Escherichia coli) [µg/mL] | MIC (Staphylococcus aureus [2]) [µg/mL] | MIC [3] [µg/mL] | MIC (Klebsiella pneumoniae) [µg/mL] | MIC (Klebsiella aerogenes) [µg/mL] | MIC (Pseudomonas aeruginosa [4]) [µg/mL] | MIC (Streptococcus pyogenes) [µg/mL] | MIC (Staphylococcus aureus [5]) [µg/mL] | MIC (Enterococcus faecium) [µg/mL] | MIC (Acinetobacter sp.) [µg/mL] | Compound | ED50 (Mus musculus [7]) [mg/kg] | ED50 (Mus musculus [8]) [mg/kg] | also measured |
| --- | --- | --- | --- | --- | --- | --- | --- | --- | --- | --- | --- | --- | --- | --- |
| 3.1 (≈ 8 µM) | 0.39 (≈ 1.01 µM) | 0.05 (≈ 0.129 µM) | 0.2 (≈ 0.516 µM) | 0.1 (≈ 0.258 µM) | 0.39 (≈ 1.01 µM) | 3.1 (≈ 8 µM) | 0.78 (≈ 2.01 µM) | 0.05 (≈ 0.129 µM) | 1.56 (≈ 4.03 µM) | 0.39 (≈ 1.01 µM) | O=C(O)c1cn(-c2ccc(F)cc2)c2nc(N3CCC(O)C3)c(F)cc2c1=O (stereo unspecified) | – | – | – |
| 1.56 (≈ 3.73 µM) | 0.1 (≈ 0.239 µM) | 0.2 (≈ 0.478 µM) | 0.78 (≈ 1.86 µM) | 0.2 (≈ 0.478 µM) | 3.1 (≈ 7.41 µM) | 1.56 (≈ 3.73 µM) | 1.56 (≈ 3.73 µM) | 0.39 (≈ 0.932 µM) | 3.1 (≈ 7.41 µM) | 0.39 (≈ 0.932 µM) | CC1CN(c2nc3c(cc2F)c(=O)c(C(=O)O)cn3-c2ccc(F)cc2F)CCN1 (stereo unspecified) | 3.9 | 1.4 | MIC (Mus musculus [6]): 0.1 µg/mL (≈ 0.239 µM) |
| 1.56 | 0.2 | 0.2 | 0.39 | 0.1 | 0.78 | 0.78 | 1.56 | 0.2 | 1.56 | 0.78 | CN1CCN(c2cc3c(cc2F)c(=O)c(C(=O)O)cn3-c2ccc(F)cc2)CC1.Cl [DIFLOXACIN HYDROCHLORIDE] | – | – | – |
| 0.39 | 0.05 | 0.2 | 0.39 | 0.02 | 0.2 | 0.39 | 0.78 | 0.2 | 1.56 | 0.2 | Cl.O=C(O)c1cn(-c2ccc(F)cc2)c2cc(N3CCNCC3)c(F)cc2c1=O [SARAFLOXACIN HYDROCHLORIDE] | 4.3 | 0.6 | ED50 (Mus musculus [18]): 21.4 mg/kg; MIC (Mus musculus [6]): 0.05 µg/mL; ED50 (Mus musculus [19]): 1.6 mg/kg; MIC (Mus musculus [20]): 0.39 µg/mL; ED50 (Mus musculus [21]): 6.5 mg/kg; MIC (Mus musculus [22]): 0.12 µg/mL; ED50 (Mus musculus [23]): 1.6 mg/kg |
